We go through 2 molecules from ChEMBL document CHEMBL1124161, “4-Hydroxy-3-quinolinecarboxamides with antiarthritic and analgesic activities” (J Med Chem, 1988).

SMILES strings stand for the structures. Active and inactive are the calls of the source. The calls are words filed in the database; no cut-off is given here.

Assay [1] has as its system Mus musculus. Nature of the assay: Analgesic activity against acetic acid induced writhing test in mouse after peroral administration. In kind it is functional. The conditions noted are these: Mus musculus, po; read-out: ED50. (Writhing tests count abdominal constrictions after an irritant is injected.)
Assay [2] relates to Rattus norvegicus. Kind of assay: Antiinflammatory activity against carrageenan-induced foot edema in rat after peroral administration of 25 mg/kg; IA means Inactive. In kind it is functional, organism-based. Set-up: dose 25 mg/kg. (In general: In the carrageenan paw model, swelling and tenderness develop within hours.)
For assay [3], the system named is Mus musculus. Nature of the assay: Analgesic activity against acetic acid induced writhing test in mouse administered peroral dose of 25 mg/kg; IA=Inactive. The class given is functional, organism-based. Details: dose 25 mg/kg. An outline of the steps:
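Female mice (20–22 g), groups of 10, fasted 7 h; drug given orally 30 min before intraperitoneal injection of 0.2 mL 1% aqueous acetic acid. Stretching/writhing movements counted from minute 5 to 20 after irritant.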

In assay [4] the test system is Rattus norvegicus. Kind of assay: Antiinflammatory activity against carrageenan-induced foot edema in rat after oral administration of 25 mg/kg; IA=Inactive. In kind it is functional, organism-based. Set-up: dose 25 mg/kg.

The term ED50 denotes the midpoint of the dose-response relation. For `COCc1nc2c(C(F)(F)F)cccc2c(O)c1C(=O)Nc1nccs1`, the ED50 with Mus musculus [1] was determined as 25 mg/kg. For the same molecule, the ED50 entry with Rattus norvegicus [2] was “inactive”.
Turning to `C=Cc1nc2c(C(F)(F)F)cccc2c(O)c1C(=O)Nc1nccs1`, the ED50 result in the assay with Mus musculus [3] and in the assay on Rattus norvegicus [4] was “inactive” throughout.
